Laboratory results taken from ChEMBL document CHEMBL4190388, “Discovery and Optimization of Indolyl-Containing 4-Hydroxy-2-Pyridone Type II DNA Topoisomerase Inhibitors Active against Multidrug Resistant Gram-negative Bacteria” (J Med Chem, 2018).
≈ marks a conversion by molar mass, not a printed value.

Assays:
Escherichia coli [1] = test: Antibacterial activity against fluoroquinolone resistant Escherichia coli SKM18 by CLSI M100-S17 protocol based method; type: functional
Escherichia coli [2] = test: Antibacterial activity against wild type Escherichia coli ATCC 25922 by CLSI M100-S17 protocol based method; type: functional
[3] = Inhibition of His tagged Escherichia coli ATCC 25922 DNA gyrase A expressed in Escherichia coli BL21 (DE3) pLysS cells assessed as reduction in enzyme-mediated supercoiling of relaxed plasmid DNA pNO1 after 30 mins in presence of biotinylated TFO1 by fluorescence assay
[4] = Inhibition of Escherichia coli DNA topoisomerase 4 assessed as reduction in decatenation activity using kinetoplast concatenated DNA as substrate after 30 mins by picogreen dye based fluorescence assay
Acinetobacter baumannii [5] = test: Antibacterial activity against wild type Acinetobacter baumannii by broth microdilution method; type: functional
Outline: (§1)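 MICs were determined by CLSI broth methods, except that organisms were grown in brain–heart–infusion medium. The panel comprised wild-type and resistant E. coli and A. baumannii strains, including 12 strains whose details are given by reference.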

Acinetobacter baumannii [6] = test: Antibacterial activity against multidrug resistant Acinetobacter baumannii by broth microdilution method; type: functional; outline: as §1
Escherichia coli [7] = test: Antibacterial activity against multidrug resistant Escherichia coli by broth microdilution method; type: functional; outline: as §1
Escherichia coli [8] = test: Antibacterial activity against quinolone resistant Escherichia coli by broth microdilution method; type: functional; outline: as §1
Acinetobacter baumannii [9] = test: Antibacterial activity against carbapenem resistant Acinetobacter baumannii by broth microdilution method; type: functional; outline: as §1
Escherichia coli [10] = test: Antibacterial activity against beta-lactam resistant Escherichia coli by broth microdilution method; type: functional; outline: as §1
Escherichia coli [11] = test: Antibacterial activity against wild type Escherichia coli by broth microdilution method; type: functional; outline: as §1
Acinetobacter baumannii [12] = test: Antibacterial activity against aminoglycoside resistant Acinetobacter baumannii by broth microdilution method; type: functional; outline: as §1
Acinetobacter baumannii [13] = test: Antibacterial activity against beta-lactam resistant Acinetobacter baumannii by broth microdilution method; type: functional; outline: as §1
Acinetobacter baumannii [14] = test: Antibacterial activity against quinolone resistant Acinetobacter baumannii by broth microdilution method; type: functional; outline: as §1
Escherichia coli [15] = test: Antibacterial activity against aminoglycoside resistant Escherichia coli by broth microdilution method; type: functional; outline: as §1
Escherichia coli [16] = test: Selectivity ratio of MIC for wild type Escherichia coli ATCC 25922 in presence of HSA to MIC for wild type Escherichia coli ATCC 25922; type: functional
Acinetobacter baumannii [17] = test: Antibacterial activity against fluoroquinolone resistant Acinetobacter baumannii isolate MMX2240 by CLSI M100-S17 protocol based method; type: functional
Klebsiella pneumoniae = test: Antibacterial activity against wild type Klebsiella pneumoniae ATCC 35657 by CLSI M100-S17 protocol based method; type: functional
Acinetobacter baumannii [18] = test: Antibacterial activity against wild type Acinetobacter baumannii ATCC BAA-747 by CLSI M100-S17 protocol based method; type: functional
Escherichia coli [19] = test: Antibacterial activity against wild type Escherichia coli ATCC 25922 in presence of HSA by CLSI M100-S17 protocol based method; type: functional
Escherichia coli [20] = test: Antibacterial activity against quinolone resistance Escherichia coli isolate ELZ4251 harboring gyrA/parC mutant by CLSI M100-S17 protocol based method; type: functional
[21] = Oral bioavailability in CD1 mouse plasma by LC-MS/MS analysis; type: ADME, organism-based
Mus musculus [22] = test: Terminal half life in CD1 mouse plasma at 10 mg/kg, iv by LC-MS/MS analysis; type: ADME, organism-based; conditions: in vivo
Mus musculus [23] = test: AUC (0 to 24 hrs) in CD1 mouse plasma at 10 mg/kg, iv by LC-MS/MS analysis; type: ADME, organism-based; parameters: time < 24 hr, dose 10 mg/kg, route intravenous; conditions: in vivo
Outline: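 CD-1 mice given a single 10 mg/kg iv dose (n = 3), in either 10% DMSO plus 1% Tween 80 in pH 8.0 phosphate buffer or 20% (2-hydroxypropyl)-β-cyclodextrin in pH 4.0 citrate buffer; plasma exposure measured.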

Mus musculus [24] = test: Volume of distribution at steady state in CD1 mouse plasma at 10 mg/kg, iv by LC-MS/MS analysis; type: ADME, organism-based; conditions: in vivo
[25] = Fraction unbound in mouse plasma at 1 uM by equilibrium dialysis method; type: ADME, cell-free

SMILES: CCNCc1cc2cc3c(cc2n1C)CCCCc1c-3[nH]c(=O)c(C(=O)O)c1O
- MIC (Escherichia coli [1]): 3.1 mg/L (≈ 7.84 µM)
- MIC (Escherichia coli [2]): 0.78 mg/L (≈ 1.97 µM)
- IC50 [3]: 0.8 µM
- IC50 [4]: 15.3 µM

SMILES: C[C@H]1COc2c(N3CCN(C)CC3)c(F)cc3c(=O)c(C(=O)O)cn1c23.C[C@H]1COc2c(N3CCN(C)CC3)c(F)cc3c(=O)c(C(=O)O)cn1c23.O [LEVOFLOXACIN]
- MIC50 (Acinetobacter baumannii [5]): 2 mg/L
- MIC90 (Acinetobacter baumannii [5]): 16 mg/L
- MIC (Acinetobacter baumannii [6]): 0.06 to 64 mg/L
- MIC50 (Acinetobacter baumannii [6]; Acinetobacter baumannii): 2 mg/L
- MIC90 (Acinetobacter baumannii [6]; Acinetobacter baumannii): 16 mg/L
- MIC (Escherichia coli [7]): 0.015 to 32 mg/L
- MIC50 (Escherichia coli [7]; Escherichia coli): 0.06 mg/L
- MIC90 (Escherichia coli [7]; Escherichia coli): 32 mg/L
- MIC (Escherichia coli [8]): 0.015 to 32 mg/L
- MIC50 (Escherichia coli [8]; Escherichia coli): 0.06 mg/L
- MIC90 (Escherichia coli [8]; Escherichia coli): 32 mg/L
- MIC (Acinetobacter baumannii [9]): 0.06 to 64 mg/L
- MIC50 (Acinetobacter baumannii [9]; Acinetobacter baumannii): 2 mg/L
- MIC90 (Acinetobacter baumannii [9]; Acinetobacter baumannii): 16 mg/L
- MIC (Escherichia coli [10]): 0.015 to 32 mg/L
- MIC50 (Escherichia coli [10]; Escherichia coli): 0.06 mg/L
- MIC90 (Escherichia coli [10]; Escherichia coli): 32 mg/L
- MIC50 (Escherichia coli [11]): 0.06 mg/L
- MIC90 (Escherichia coli [11]): 32 mg/L
- MIC (Acinetobacter baumannii [12]): 0.06 to 64 mg/L
- MIC50 (Acinetobacter baumannii [12]; Acinetobacter baumannii): 2 mg/L
- MIC90 (Acinetobacter baumannii [12]; Acinetobacter baumannii): 16 mg/L
- MIC (Acinetobacter baumannii [13]): 0.06 to 64 mg/L
- MIC50 (Acinetobacter baumannii [13]; Acinetobacter baumannii): 2 mg/L
- MIC90 (Acinetobacter baumannii [13]; Acinetobacter baumannii): 16 mg/L
- MIC (Acinetobacter baumannii [14]): 0.06 to 64 mg/L
- MIC50 (Acinetobacter baumannii [14]; Acinetobacter baumannii): 2 mg/L
- MIC90 (Acinetobacter baumannii [14]; Acinetobacter baumannii): 16 mg/L
- MIC (Escherichia coli [15]): 0.015 to 32 mg/L
- MIC50 (Escherichia coli [15]; Escherichia coli): 0.06 mg/L
- MIC90 (Escherichia coli [15]; Escherichia coli): 32 mg/L

SMILES: CC(C)NCc1cc2cc3c(cc2n1C)OCCc1c-3[nH]c(=O)c(C(=O)O)c1O
- Ratio (Escherichia coli [16]): 2 - 4
- MIC (Escherichia coli [1]): 0.49 mg/L (≈ 1.23 µM)
- MIC (Acinetobacter baumannii [17]): 6.3 mg/L (≈ 15.9 µM)
- MIC (Klebsiella pneumoniae): 1.6 mg/L (≈ 4.03 µM)
- MIC (Escherichia coli [2]): 0.49 mg/L (≈ 1.23 µM)
- MIC (Acinetobacter baumannii [18]): 3.9 mg/L (≈ 9.81 µM)
- MIC (Escherichia coli [19]): 2 mg/L
- MIC (Escherichia coli [20]): 1 mg/L (≈ 2.52 µM)

SMILES: Cn1c(CNC2(C)CCC2)cc2cc3c(cc21)CCCc1c-3[nH]c(=O)c(C(=O)O)c1O
- Ratio (Escherichia coli [16]): 4 - 16
- bioavailability [21]: 65%
- MIC (Escherichia coli [1]): 1 mg/L (≈ 2.37 µM)
- MIC (Acinetobacter baumannii [17]): 1 mg/L (≈ 2.37 µM)
- MIC (Klebsiella pneumoniae): 1 mg/L (≈ 2.37 µM)
- beta t1/2 (Mus musculus [22]): 3.1 h
- AUC (Mus musculus [23]): 4.58 µg·h/mL
- MIC (Escherichia coli [2]): 1 mg/L (≈ 2.37 µM)
- MIC (Acinetobacter baumannii [18]): 0.5 mg/L (≈ 1.19 µM)
- Vdss (Mus musculus [24]): 7.1 L/kg
- MIC (Escherichia coli [19]): 7.8 mg/L
- Fu [25]: 0.047
